A selection: hits, their analogues and other compounds. The true share with any hit is near 2.9%.
TAG inh = triacylglycerol accumulation inhibition; hit rate 0.66% among 230,000; AID 651582; H9c2 cells, Nile Red lipid (TAG) fluorescence; cells loaded with 200 µM oleic acid; inhibition, % at 12.5 µM;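 active = pattern-corrected inhibition of lipid staining of at least 50% with the nuclear-stain viability signal not falling by more than 50%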;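 note: 0% = DMSO wells and 100% = triacsin C control wells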
T cruzi inh = T. cruzi replication inhibition; inhibition, % (concentration not given with the values); T. cruzi beta-gal in NIH3T3, luminescence, 90 h; hit rate 1.4% among 300,000;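 active = mean inhibition across valid replicates above about 55%, limit read from the data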;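 note: signal also drops with host cell toxicity which is not excluded here; 0% = plate median of DMSO wells and 100% = zero luminescence signal; higher percent means less beta-gal luminescence so fewer parasites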
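Assay system: NIH/3T3 host cells with β-galactosidase reporter T. cruzi; input: 5,000 host fibroblasts per well; compound: single 50 nL compound addition per well in DMSO; timing: ≥90 h infection period, 3 h prior cell attachment; measured by: GalScreen β-gal luminescence, detergent lysis, 60 min; evaluation: percent inhibition of parasite-derived β-gal signal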
beta cell repl = inducers of beta-cell replication in MIN6 cells | proliferation, % at 10 µM | hit rate 0.29% among 330,000 | MIN6 cells proliferation, ATPlite luminescence, 48 h; cells starved in 0.2% serum; 100% = growth in 10% serum;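 active = compounds whose signal lies at least 3.5 SD above the mean of all wells on their plate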;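 note: 0% = DMSO-treated cells in low-serum medium and 100% = 10% serum control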
hiPSC survival = increases survival of single human iPS cells. hiPSC single-cell survival, ATPlite luminescence; 100% = ROCK inhibitor wells, 0% = DMSO. survival enhancement, % at 20 µM. hit rate 0.044% among 360,000. AID 602274; in the data active = survival enhancement above about 18%;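 note: cells exposed to compounds for 16 hours before the ATP read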
PG9 Ab binder = binds the HIV-1 gp120 antibody PG9. AID 624416. TR-FRET gp120-PG9 antibody binding. hit rate 0.43% among 360,000. inhibition, % at 6.7 µM; in the data active = inhibition above about 8.5%
Rev-erbA mod = modulators of human Rev-erb alpha DNA binding. hit rate 0.79% among 370,000. AID 1259318. Rev-erbα–FITC-DNA binding, fluorescence polarization, 90 min. P20393. activity, % at 10 µM;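 active = activity above about 14%, limit read from the data; passing the limit was not always enough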;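 note: 0% = DMSO wells with 35 nM protein and 100% = DMSO wells with 750 nM protein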
Target sequence (P20393 whole entry, looked up): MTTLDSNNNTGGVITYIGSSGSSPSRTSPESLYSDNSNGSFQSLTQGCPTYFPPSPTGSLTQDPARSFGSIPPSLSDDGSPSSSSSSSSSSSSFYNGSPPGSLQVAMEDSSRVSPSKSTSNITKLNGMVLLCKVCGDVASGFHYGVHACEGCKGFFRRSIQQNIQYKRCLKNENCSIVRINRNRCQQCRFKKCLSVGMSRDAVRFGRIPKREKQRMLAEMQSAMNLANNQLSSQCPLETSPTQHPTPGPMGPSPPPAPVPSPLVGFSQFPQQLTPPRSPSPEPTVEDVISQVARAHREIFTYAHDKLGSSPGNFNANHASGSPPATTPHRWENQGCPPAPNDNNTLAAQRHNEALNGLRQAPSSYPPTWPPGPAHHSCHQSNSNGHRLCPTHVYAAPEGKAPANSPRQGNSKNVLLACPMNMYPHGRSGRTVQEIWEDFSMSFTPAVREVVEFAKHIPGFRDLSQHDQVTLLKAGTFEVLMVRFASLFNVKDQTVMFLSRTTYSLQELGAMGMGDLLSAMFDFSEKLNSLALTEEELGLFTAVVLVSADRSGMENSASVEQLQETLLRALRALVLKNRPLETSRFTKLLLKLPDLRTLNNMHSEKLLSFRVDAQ
Starred values were filed as active, the others as inactive; ! = not confirmed by another sample.

For O=C(c1ccccc1)c1ccc(OCCCCN2CCCCC2)cc1 the results were TAG inh 7, T cruzi inh 20, beta cell repl -2, hiPSC survival -1, PG9 Ab binder -2 and Rev-erbA mod -3.
Screening COc1ccc(CN2C[C@]3(C=C4CCCCC4n4c(=O)n(-c5ccccc5)c(=O)n43)N(C(=O)OCc3ccccc3)C2=NC(=O)c2ccccc2)c(OC)c1 (some centres undefined) returned Rev-erbA mod -4.
For CCCCCN1C=CC=C/C1=C\C=C(C#N)C#N the results were TAG inh -9, T cruzi inh 10, beta cell repl -3, hiPSC survival 2, PG9 Ab binder -6 and Rev-erbA mod 11.
Screening O=C(c1ccccc1)N1CCSC1=S returned TAG inh 7, T cruzi inh -7, beta cell repl 0, hiPSC survival 1, PG9 Ab binder -1 and Rev-erbA mod -3.
For Fc1ccc(SCCc2ccncc2)cc1 the results were TAG inh 11, T cruzi inh 68*!, beta cell repl -1, hiPSC survival -2, PG9 Ab binder -3 and Rev-erbA mod -5.
Screening CN(Cc1ccccc1)C(=O)C1CCCN(Cc2cccc(Cl)c2)C1 (centres undefined) returned TAG inh -16, T cruzi inh 60*, beta cell repl -4, hiPSC survival -2, PG9 Ab binder 0 and Rev-erbA mod -2.
For CC1(C(=O)NS(=O)(=O)c2ccccc2)CCN1C(=O)C1(c2ccccc2)CCCC1 (centres undefined) the results were TAG inh 9, hiPSC survival 1, PG9 Ab binder 0 and Rev-erbA mod -1.
COc1cc2c(cc1OC)CN(C(=O)c1ccc(N3CCCC3)c([N+](=O)[O-])c1)CC2 was read as TAG inh 1, T cruzi inh 2, beta cell repl 3, hiPSC survival 0, PG9 Ab binder -1 and Rev-erbA mod 7.
Screening CCN(CC)CCn1c(=N)n(CC(O)COc2ccccc2)c2ccccc21 (centres undefined) returned TAG inh 9, T cruzi inh -6, beta cell repl -5, hiPSC survival -1, PG9 Ab binder -3 and Rev-erbA mod 1.
`COC(=O)Nc1nc(C)c(C(=O)c2ccccc2)s1` gave T cruzi inh 0, beta cell repl 2, hiPSC survival -1, PG9 Ab binder 1 and Rev-erbA mod 3.
`CCOC(=O)C1(CCOc2ccccc2)CCN(Cc2ccc3nonc3c2)CC1` gave TAG inh 0, T cruzi inh 67*, beta cell repl -5, hiPSC survival 0, PG9 Ab binder -2 and Rev-erbA mod 3.
`CN([C@@H](Cc1ccc(OS(=O)(=O)c2cccc3cnccc23)cc1)C(=O)N1CCN(c2ccccc2)CC1)S(=O)(=O)c1cccc2cnccc12` gave TAG inh 29, T cruzi inh 57*, beta cell repl -7 and hiPSC survival 0.
`CC(=O)Nc1nc(-c2cccc3ccccc23)cs1` gave TAG inh -1, T cruzi inh 57*, beta cell repl -1, hiPSC survival 1, PG9 Ab binder -1 and Rev-erbA mod 5.
For CCCN(C(=O)c1ccco1)c1nnc(-c2cccc(C)c2)s1 the results were T cruzi inh 30, beta cell repl 0, hiPSC survival -1, PG9 Ab binder -1 and Rev-erbA mod -4.
For O=C(COC(=O)c1ccc(Br)o1)Nc1ncc(Cl)cc1Cl the results were TAG inh 20, T cruzi inh -5, beta cell repl 0, hiPSC survival 3, PG9 Ab binder -1 and Rev-erbA mod 5.
For Cc1ccccc1OCC(=O)Nc1nc(-c2ccncc2)cs1 the results were TAG inh -3, beta cell repl 4, hiPSC survival 4, PG9 Ab binder 1 and Rev-erbA mod 5.
For O=C(Cc1c[nH]c2ccccc12)N/N=C/c1ccccc1O the results were TAG inh 19, T cruzi inh 30, beta cell repl -6, hiPSC survival 0, PG9 Ab binder -2 and Rev-erbA mod 2.
O=C(Nc1ccc2c(c1)OCCO2)c1ccccc1Cl was read as TAG inh 8, hiPSC survival -1, PG9 Ab binder 1 and Rev-erbA mod 4.
For COc1cccc(-n2c(Cc3cc(=O)[nH]c(=O)[nH]3)nnc2SCC(=O)NC2CCCC2)c1 the results were TAG inh 4, beta cell repl 1, hiPSC survival -1, PG9 Ab binder -3 and Rev-erbA mod 1.
Screening O=C(Nc1cccc(Cl)c1)Nc1ccccc1-n1ccnc1 returned TAG inh 7, T cruzi inh 57*, beta cell repl -3, hiPSC survival 2, PG9 Ab binder -1 and Rev-erbA mod 8.
CC(C)CCNC(=O)C12CN(Cc3ccccc3)CC1C(c1cccc([N+](=O)[O-])c1)=NO2 (centres undefined) was read as TAG inh 17, T cruzi inh 30, beta cell repl -5, hiPSC survival -2, PG9 Ab binder 2 and Rev-erbA mod 5.
O=C(Nc1nc2ccccc2s1)C1CCN(S(=O)(=O)c2cc([N+](=O)[O-])ccc2Cl)CC1 was read as TAG inh 20, T cruzi inh 59*, beta cell repl -7, hiPSC survival 0, PG9 Ab binder -1 and Rev-erbA mod 6.
O=C1c2cccc3c2C2(O)c4c1cccc4C(=O)c1cccc(c12)C3=O was read as TAG inh 9, hiPSC survival 0, PG9 Ab binder -1 and Rev-erbA mod -5.
`Cc1ccc(C=Nc2ccc(N(C)C)cc2)o1` gave T cruzi inh 61*, beta cell repl -7, hiPSC survival -1, PG9 Ab binder -50 and Rev-erbA mod -2.
Screening Cc1cc(C)c2c(N)c(C(=O)c3ccccc3Cl)sc2n1 returned TAG inh -13, T cruzi inh 56*, beta cell repl -3, hiPSC survival -1, PG9 Ab binder 1 and Rev-erbA mod 2.
For O=C(c1ccc(Cl)cc1Cl)C1(n2cncn2)Oc2ccccc2C1O (centres undefined) the results were TAG inh -11, T cruzi inh 55*, beta cell repl 5, hiPSC survival 0, PG9 Ab binder 1 and Rev-erbA mod 2.
`Cc1cc(/C=N/NC(=O)c2ccoc2C)cc(C)c1O` gave TAG inh -8, hiPSC survival 3, PG9 Ab binder 0 and Rev-erbA mod 9.
`Cc1cc(N2CCOCC2)n2ncc(-c3ccccc3)c2n1` gave T cruzi inh -5, beta cell repl -4, hiPSC survival -3, PG9 Ab binder 0 and Rev-erbA mod 3.

High-throughput results as filed in PubChem.
